The target of this assay is G protein-activated inward rectifier potassium channel 4 (Homo sapiens) + G protein-activated inward rectifier potassium channel 1 (Homo sapiens) (UniProt P48544+P48549). The assay can be described thus: activation of GIRK1/4-mediated thallium influx – cell-based, HEK-293 hGIRK1/4, thallium flux, FluoZin-2, concentration-response, dose response (AID 623975). The settings on record: HEK-293 hGIRK1/4, thallium flux FluoZin-2 fluorescence. An outline of the steps:
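System: HEK-293 line stably expressing hGIRK1/4 / Also added: thallium plus EC20 glutamate / Timing: dye loading ~60 min at room temperature, compound 4 min / Technique: thallium-flux fluorescence with FluoZin-2 AM dye, F/F0 traces / Evaluation: Vehicle-corrected slope as % of MPD, logistic potency fit / Repeats: triplicate wells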

Molecules are shown by their SMILES.

Sequence of G protein-activated inward rectifier potassium channel 4 (Homo sapiens) + G protein-activated inward rectifier potassium channel 1 (Homo sapiens) (P48544 whole entry, looked up): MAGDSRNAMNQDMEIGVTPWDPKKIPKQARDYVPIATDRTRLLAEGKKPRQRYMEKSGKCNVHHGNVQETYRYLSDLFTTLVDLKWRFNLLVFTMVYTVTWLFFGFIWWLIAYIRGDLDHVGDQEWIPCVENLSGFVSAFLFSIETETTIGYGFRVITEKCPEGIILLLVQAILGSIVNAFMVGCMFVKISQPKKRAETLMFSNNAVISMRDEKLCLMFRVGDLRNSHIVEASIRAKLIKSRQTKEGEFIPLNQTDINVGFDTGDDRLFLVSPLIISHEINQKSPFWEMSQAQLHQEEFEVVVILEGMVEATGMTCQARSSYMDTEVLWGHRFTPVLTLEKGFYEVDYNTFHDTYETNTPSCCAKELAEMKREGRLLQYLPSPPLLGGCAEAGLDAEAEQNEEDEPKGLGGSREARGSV
Sequence of G protein-activated inward rectifier potassium channel 4 (Homo sapiens) + G protein-activated inward rectifier potassium channel 1 (Homo sapiens) (P48549 whole entry, looked up): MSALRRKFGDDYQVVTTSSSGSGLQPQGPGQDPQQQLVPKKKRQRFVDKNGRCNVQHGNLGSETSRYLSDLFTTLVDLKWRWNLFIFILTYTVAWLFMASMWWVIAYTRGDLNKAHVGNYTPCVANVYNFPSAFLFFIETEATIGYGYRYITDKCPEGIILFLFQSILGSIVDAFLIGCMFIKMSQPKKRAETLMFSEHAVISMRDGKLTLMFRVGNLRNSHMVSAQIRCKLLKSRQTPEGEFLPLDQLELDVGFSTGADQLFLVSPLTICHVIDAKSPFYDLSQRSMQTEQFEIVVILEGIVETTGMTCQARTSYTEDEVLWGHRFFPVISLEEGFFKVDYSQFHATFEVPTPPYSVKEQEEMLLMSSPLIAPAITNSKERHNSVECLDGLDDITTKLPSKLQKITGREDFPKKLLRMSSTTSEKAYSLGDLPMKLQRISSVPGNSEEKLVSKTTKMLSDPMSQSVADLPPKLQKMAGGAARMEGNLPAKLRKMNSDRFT

For the compound `Cc1cc(NC(=O)Nc2ccc(F)c(F)c2)n(-c2ccccc2)n1`, the EC50 – broadly, the concentration needed to bring the measured effect to its halfway point – is 1120 nM.
